Experimental data published in ChEMBL document CHEMBL3351887, “'Click' assembly of glycoclusters and discovery of a trehalose analogue that retards Aβ40 aggregation and inhibits Aβ40-induced neurotoxicity” (Bioorg Med Chem Lett, 2014).

Tests used:
[1] = target: Amyloid-beta precursor protein (Homo sapiens) (UniProt P05067); assay: Inhibition of amyloid beta-40 aggregation (unknown origin) assessed as extension of lag phase of Abeta40 aggregation by ThT fluorescence assay
In short: (§1)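 Monomer-rich Aβ40 (35 µM, supernatant after NaOH dissolution, sonication and ultracentrifugation) was incubated with 10 nM–100 µM compound in 20 mM phosphate buffer pH 7.4 (I 0.15 M), with 20 µM ThT and 0.007% NaN3, quiescent at 37 °C. Fluorescence (ex 440, em 480 nm) was read every 5 min. Lag time came from an empirical sigmoidal nonlinear-regression fit; mean ± SE of four independent experiments.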

[2] = target: Amyloid-beta precursor protein (Homo sapiens) (UniProt P05067); assay: Inhibition of amyloid beta-40 aggregation (unknown origin) assessed as extension of lag phase of Abeta40 aggregation at 100 uM by ThT fluorescence assay; parameters: scale not given: the % may be the effect or the level left; in short: as §1
[3] = target: Amyloid-beta precursor protein (Homo sapiens) (UniProt P05067); assay: Inhibition of amyloid beta-40 aggregation (unknown origin) assessed as alpha-helix at 36 uM after 72 hrs by CD spectra analysis (reference value: 11 to 15%); parameters: scale not given: the % may be the effect or the level left
In short: (§2)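 Low-molecular-weight Aβ40 was prepared by dissolving the peptide in dilute aqueous NaOH (pH 10.5–12) and diluting in phosphate buffer (pH 7.4). It was sonicated for 60 s and ultracentrifuged at 80,000 rpm for 90 min at 4 °C, and the supernatant was used. Compound and Aβ40 were incubated quiescently at pH 7.4 and 37 °C at molar ratios 1:5, 1:1 and 5:1. Secondary-structure fractions were read from CD spectra after 72 h.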

[4] = target: Amyloid-beta precursor protein (Homo sapiens) (UniProt P05067); assay: Inhibition of amyloid beta-40 aggregation (unknown origin) assessed as alpha-helix at 180 uM after 72 hrs by CD spectra analysis (reference value: 11 to 15%); parameters: scale not given: the % may be the effect or the level left; in short: as §2
[5] = target: Amyloid-beta precursor protein (Homo sapiens) (UniProt P05067); assay: Inhibition of amyloid beta-40 aggregation (unknown origin) assessed as alpha-helix at 900 uM after 72 hrs by CD spectra analysis (reference value: 11 to 15%); parameters: scale not given: the % may be the effect or the level left; in short: as §2
[6] = target: Amyloid-beta precursor protein (Homo sapiens) (UniProt P05067); assay: Inhibition of amyloid beta-40 aggregation (unknown origin) assessed as beta-sheet at 36 uM after 72 hrs by CD spectra analysis (reference value: 2 to 3%); parameters: scale not given: the % may be the effect or the level left; in short: as §2
[7] = target: Amyloid-beta precursor protein (Homo sapiens) (UniProt P05067); assay: Inhibition of amyloid beta-40 aggregation (unknown origin) assessed as beta-sheet at 180 uM after 72 hrs by CD spectra analysis (reference value: 2 to 3%); parameters: scale not given: the % may be the effect or the level left; in short: as §2
[8] = target: Amyloid-beta precursor protein (Homo sapiens) (UniProt P05067); assay: Inhibition of amyloid beta-40 aggregation (unknown origin) assessed as beta-sheet at 900 uM after 72 hrs by CD spectra analysis (reference value: 2 to 3%); parameters: scale not given: the % may be the effect or the level left; in short: as §2
[9] = target: Amyloid-beta precursor protein (Homo sapiens) (UniProt P05067); assay: Inhibition of amyloid beta-40 aggregation (unknown origin) assessed as beta-turns at 36 uM after 72 hrs by CD spectra analysis (reference value: 0%); parameters: scale not given: the % may be the effect or the level left; in short: as §2
[10] = target: Amyloid-beta precursor protein (Homo sapiens) (UniProt P05067); assay: Inhibition of amyloid beta-40 aggregation (unknown origin) assessed as beta-turns at 180 uM after 72 hrs by CD spectra analysis (reference value: 0%); parameters: scale not given: the % may be the effect or the level left; in short: as §2
[11] = target: Amyloid-beta precursor protein (Homo sapiens) (UniProt P05067); assay: Inhibition of amyloid beta-40 aggregation (unknown origin) assessed as beta-turns at 900 uM after 72 hrs by CD spectra analysis (reference value: 0%); parameters: scale not given: the % may be the effect or the level left; in short: as §2
[12] = target: Amyloid-beta precursor protein (Homo sapiens) (UniProt P05067); assay: Inhibition of amyloid beta-40 aggregation (unknown origin) assessed as unordered at 36 uM after 72 hrs by CD spectra analysis (reference value: 82 to 85%); parameters: scale not given: the % may be the effect or the level left; in short: as §2
[13] = target: Amyloid-beta precursor protein (Homo sapiens) (UniProt P05067); assay: Inhibition of amyloid beta-40 aggregation (unknown origin) assessed as unordered at 180 uM after 72 hrs by CD spectra analysis (reference value: 82 to 85%); parameters: scale not given: the % may be the effect or the level left; in short: as §2
[14] = target: Amyloid-beta precursor protein (Homo sapiens) (UniProt P05067); assay: Inhibition of amyloid beta-40 aggregation (unknown origin) assessed as unordered at 900 uM after 72 hrs by CD spectra analysis (reference value: 82 to 85%); parameters: scale not given: the % may be the effect or the level left; in short: as §2
[15] = Neuroprotective activity in C57BL/6 mouse primary cortical neurons assessed as reduction in amyloid beta-40-induced cell death at 240 uM pre-incubated with amyloid beta-40 for 6 hrs and measured after 48 hrs by trypan blue dye exclusion assay; format: functional, Cerebral cortex neuron; parameters: scale not given: the % may be the effect or the level left
[16] = Neuroprotective activity in C57BL/6 mouse primary cortical neurons assessed as reduction in amyloid beta-40-induced cell death at 600 uM pre-incubated with amyloid beta-40 for 6 hrs and measured after 48 hrs by trypan blue dye exclusion assay; format: functional, Cerebral cortex neuron; parameters: scale not given: the % may be the effect or the level left
[17] = target: Amyloid-beta precursor protein (Homo sapiens) (UniProt P05067); assay: Inhibition of amyloid beta-40 aggregation (unknown origin) assessed as fibril width at 1800 uM for 7 days at pH 7.4 by transmission electron microscopy (reference value: 12.3 +/- 1.2 nanometer)
[18] = Toxicity in C57BL/6 mouse primary cortical neurons assessed as reduction in cell viability at 240 to 600 uM after 48 hrs by trypan blue dye exclusion assay; format: cell-based; settings: cerebral cortex neuron

Chain of Amyloid-beta precursor protein (Homo sapiens) (P05067 whole entry): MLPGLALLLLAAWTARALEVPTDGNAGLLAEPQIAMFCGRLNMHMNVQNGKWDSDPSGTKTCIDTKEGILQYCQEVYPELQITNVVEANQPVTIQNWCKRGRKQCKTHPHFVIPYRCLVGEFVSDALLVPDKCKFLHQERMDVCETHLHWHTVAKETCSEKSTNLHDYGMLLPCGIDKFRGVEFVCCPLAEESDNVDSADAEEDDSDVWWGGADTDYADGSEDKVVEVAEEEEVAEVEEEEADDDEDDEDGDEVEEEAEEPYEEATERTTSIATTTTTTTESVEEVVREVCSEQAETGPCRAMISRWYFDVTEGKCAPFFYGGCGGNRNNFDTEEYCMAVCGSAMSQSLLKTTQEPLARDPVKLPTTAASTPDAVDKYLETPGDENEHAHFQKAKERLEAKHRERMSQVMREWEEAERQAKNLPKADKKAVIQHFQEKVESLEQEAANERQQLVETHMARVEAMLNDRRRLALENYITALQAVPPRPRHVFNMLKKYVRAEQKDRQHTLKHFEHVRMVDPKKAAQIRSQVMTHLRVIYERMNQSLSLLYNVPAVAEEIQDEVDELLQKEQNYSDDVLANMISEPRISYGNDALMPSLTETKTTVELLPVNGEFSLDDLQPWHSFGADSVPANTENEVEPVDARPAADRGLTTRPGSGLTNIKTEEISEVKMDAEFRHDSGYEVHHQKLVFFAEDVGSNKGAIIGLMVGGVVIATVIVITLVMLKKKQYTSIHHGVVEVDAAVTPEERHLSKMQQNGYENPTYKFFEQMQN

SMILES	inhibition [1]	Activity [2] [%]	Activity [3] [%]	Activity [4] [%]	Activity [5] [%]	Activity [6] [%]	Activity [7] [%]	Activity [8] [%]	Activity [9] [%]	Activity [10] [%]	Activity [11] [%]	Activity [12] [%]	Activity [13] [%]	Activity [14] [%]	Activity [15] [%]	Activity [16] [%]	Activity [17] [nm]	Activity [18]
OC[C@H]1O[C@@H](O[C@H]2[C@H](O)[C@@H](O)[C@H](n3cc(COCC(COCc4cn([C@@H]5O[C@H](CO)[C@@H](O[C@@H]6O[C@H](CO)[C@H](O)[C@H](O)[C@H]6O)[C@H](O)[C@H]5O)nn4)(COCc4cn([C@@H]5O[C@H](CO)[C@@H](O[C@@H]6O[C@H](CO)[C@H](O)[C@H](O)[C@H]6O)[C@H](O)[C@H]5O)nn4)COCC(COCc4cn([C@@H]5O[C@H](CO)[C@@H](O[C@@H]6O[C@H](CO)[C@H](O)[C@H](O)[C@H]6O)[C@H](O)[C@H]5O)nn4)(COCc4cn([C@@H]5O[C@H](CO)[C@@H](O[C@@H]6O[C@H](CO)[C@H](O)[C@H](O)[C@H]6O)[C@H](O)[C@H]5O)nn4)COCc4cn([C@@H]5O[C@H](CO)[C@@H](O[C@@H]6O[C@H](CO)[C@H](O)[C@H](O)[C@H]6O)[C@H](O)[C@H]5O)nn4)nn3)O[C@@H]2CO)[C@H](O)[C@@H](O)[C@H]1O	Dose-dependent effect	28																
OC[C@H]1O[C@H](O[C@H]2O[C@H](CO)[C@@H](O)[C@H](O)[C@H]2O)[C@H](O)[C@@H](O)[C@@H]1O [TREHALOSE]			19	26	18	36	36	36	30	33	29	15	5	17	39	55	11.8	Non-toxic
